Vif imaging = HIV Vif self-association inhibitors, primary screen, imaging, HEK293T, single point | HEK293T cells, Vif self-association by quenched fluorescence, 24 h | inhibition, % at 7.49 µM | 0.35% of 340,000 active; in the data active means inhibition above about 50%, passing the limit was not always enough; inconclusive means no clear call, values can overlap the other calls; inactive means below about 31%
UCH37 inh = inhibitors of human UCH37 deubiquitinase, primary screen, biochemical, Ub-AMC cleavage, fluorescence; Ubiquitin carboxyl-terminal hydrolase isozyme L5 (Homo sapiens), Q9Y5K5; purified proteasome/UCH37; inhibition, % (concentration not given with the values); 0.33% of 330,000 active;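 active means mean inhibition over replicate wells above about 20%, limit read from the data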;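 further: 0% = compound-free wells with enzyme and 100% = wells lacking proteasome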
Target sequence (Q9Y5K5 whole entry, looked up): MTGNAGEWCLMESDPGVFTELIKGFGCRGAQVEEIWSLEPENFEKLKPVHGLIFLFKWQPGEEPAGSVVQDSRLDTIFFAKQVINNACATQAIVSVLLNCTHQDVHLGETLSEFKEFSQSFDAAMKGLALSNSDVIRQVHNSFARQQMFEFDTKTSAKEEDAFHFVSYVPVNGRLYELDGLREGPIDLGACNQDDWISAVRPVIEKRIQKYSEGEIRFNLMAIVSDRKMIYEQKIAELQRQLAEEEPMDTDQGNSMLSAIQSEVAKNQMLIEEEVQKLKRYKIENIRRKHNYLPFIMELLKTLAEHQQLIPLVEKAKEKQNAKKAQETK
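Schedule: 30 min plus 25 min, room temperature / Material: human UCH37 within purified proteasomes / Technique: AMC fluorescence intensity at 355/460 nm / Buffer or medium: pH 7.4 Tris-HCl (50 mM) with ovalbumin, ATP-MgCl2, DTT / Controls: wells without proteasome as full block, compound-free enzyme plus substrate as uninhibited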
MsrA act = bovine MsrA enzyme activators, primary screen, biochemical, absorbance, HTS | purified bovine MsrA, absorbance read-out | Methionine sulfoxide reductase A (Bos taurus) | 0.3% of 360,000 active | AID 602163, 2012 | activation, % at 10.6 µM; in the data active means activation above about 7.5%;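 further: 0% = vehicle and 100% = reference activator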
MsrA inhibitor = bovine MsrA enzyme inhibitors, primary screen, biochemical, absorbance, HTS; inhibition, % at 15.5 µM; Methionine sulfoxide reductase A (Bos taurus); 0.75% of 360,000 active; AID 651718, 2012; purified bovine MsrA, absorbance read-out;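 further: 0% = vehicle wells with enzyme and 100% = reference inhibitor wells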
aDG glyco act = activators of alpha-DG glycosylation, primary screen, uHTS, Pro5-aDG cells, AlphaScreen. alpha-DG glycosylation AlphaScreen (IIH6); 0% Pro5, 100% B10-LARGE cell signal. activation, % at 10 µM. 0.22% of 360,000 active. AID 624168, 2012;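 active means activation of at least 8% versus controls, or a plate z-score of at least 8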;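 further: Pro5 are CHO cells carrying HIG-tagged alpha-DG that lacks glycosylation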
N-glyco inh = increase of ERlucT glycosylation luciferase signal, primary screen, N-linked glycosylation inhibitor project, D54 ERlucT cells, luminescence, set 2; D54 ERlucT glycosylation luciferase reporter, 24 h; percent of 100 nM tunicamycin response; reporter increase, % at 12.5 µM; 0.23% of 360,000 active;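 active means mean luciferase reporter signal, scaled so untreated is 0 and the glycosylation-blocking control 100, at or above a set limit in every replicate; inconclusive means mean reaches the limit but not every replicate does; inactive means mean below the limit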;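 further: luciferase carries N-glycosylation sites so blocking glycosylation raises the light; 0% = median of neutral control wells and 100% = median of 100 nM tunicamycin wells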
MsrA inh confirm = bovine MsrA inhibitors, retest, confirmation, biochemical, absorbance, HTS | 41% of 2,300 active | purified bovine MsrA, absorbance read-out | shares compounds with MsrA inhibitor | inhibition, % at 15.5 µM;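 further: coupled to thioredoxin reductase with NADPH and selenocystamine and DMSO as substrate; 0% = vehicle only and 100% = full effect of reference inhibitor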
An asterisk follows results filed as active; i = inactive; ? = inconclusive; . = no result given. The list is not random: actives were taken first. Their share in the collection is about 1.9%. Unless noted, no stated cut-off is given here; in the data, active means inhibition above about 4.5%; inactive means the rest.

SMILES	Vif imaging	UCH37 inh	MsrA act	MsrA inhibitor	aDG glyco act	N-glyco inh	MsrA inh confirm
CCOC(=O)/C(C#N)=C/Nc1ccccc1OC(F)(F)F	6	4	0	11*	0	1	7.1*
CC1CCCC(C)N1N=Cc1ccccc1Br (configuration not stated)	.	2	.	.	.	.	.
C(=C\c1ccco1)/c1nc2ccccc2[nH]1	2	-32	-3	5.6*	0	-17	4.9*
CCOC(=O)C1CCN(C(=O)c2c(C)oc3c2C(=O)c2ccccc2C3=O)CC1	.	6	2	9.3*	4.3*	-14	14*
CCOC(=O)CSC1=NC(=O)/C(=C\c2ccc(OC(C)=O)cc2)S1	6	13	-3	5.4*	0	-1	2
S=c1[nH]nc(C2CCCCC2)n1/N=C/c1ccccc1Br	8	.	-2	13*	0	1	12*
O=C(c1ccc(-c2nc3ccccc3s2)o1)N1CCN(c2ccccc2O)CC1	-1	5	-2	3	0	0	.
Cc1ccc(Nc2n[nH]c(C)c2[N+](=O)[O-])c(C)c1	-4	4	0	10*	0	0	9.1*
Fc1ccccc1COc1cccc(C=Nn2cnnc2)c1	.	1	.	.	.	.	.
CC(=O)c1ccc(N(C)C)cc1	8	1	-2	3	0	2	.
Cc1ccc(C=NNC(=O)c2cccs2)cc1[N+](=O)[O-]	.	2	.	.	.	.	.
O=C(Nc1nnc(/C=C/c2ccccc2)s1)c1ccco1	-3	-30	-6	5.8*	0	0	4
NC(=O)N/N=C/c1cn(-c2ccccc2)nc1-c1cccs1	-2	.	-1	1	0	-2	.
CC1(CC(=O)N/N=C/c2ccc(-c3ccc(Cl)cc3)o2)OCCO1	0	.	-10	7.7*	0	0	4.8*
C(=C\c1ccco1)/C=N/n1cnnc1	-6	.	-15	4.7*	0	1	5.7*
Nc1ccc(-c2nc3c(Cl)c(N)ccc3[nH]2)cc1	13	i	-10	5.3*	0	0	4
CCN(/N=C/c1cccs1)c1cc(=O)n(C)c(=O)[nH]1	3	.	-4	7.2*	0	2	6.7*
COc1ccc(C(C)=NOCC(=O)N=Nc2c(O)[nH]c3ccc(Br)cc23)cc1	.	7	.	.	.	.	.
Cc1ccc2nc(/C(C#N)=N/O)[nH]c2c1	6	.	-6	5.1*	1	0	3
CC(C)c1ccc(C=NNC(=O)c2ccc(Cn3cccn3)o2)cc1	.	6	.	.	.	.	.
O=C(Cn1cnc2ccccc2c1=O)Nc1ccc2c(c1)OCCO2	-21	2	4	-1	0	-1	.
CCN(C(=O)CSc1nc2nc(C)cc(C)n2n1)c1cccc(C)c1	1	0	-10	0	0	-2	.
O=C(N/N=C/C(Cl)=C/c1ccccc1)c1cnccn1	8	.	-6	9.6*	0	2	4
Cc1c(O)ccc(C(=O)COc2ccccc2F)c1O	6	3	-12	4.8*	0	-2	3
Cn1ccsc1=NC(=O)c1cccc(C#N)c1	-10	8	-3	5.5*	0	3	1
SMILES	Vif imaging	UCH37 inh	MsrA act	MsrA inhibitor	aDG glyco act	N-glyco inh	MsrA inh confirm
CN(C)/C=N/c1nc2ncc(-c3ccc(Cl)cc3)c(/N=C/N(C)C)n2n1	1	.	-8	5.2*	-1	1	3
CCn1c(C)nc2cc(C(=O)NN=C(C)c3ccc(OC)cc3O)ccc21	.	1	.	.	.	.	.
S=c1[nH]nc(COc2ccccc2)n1N=C/C=C/c1ccco1	.	11	.	.	.	.	.
COc1cccc(C=NNC(=O)CN(CCc2ccccc2)S(=O)(=O)c2ccc(NC(C)=O)cc2)c1	.	5	.	.	.	.	.
CCOc1cc(/C=C2/NC(=S)NC2=O)ccc1OCc1ccc([N+](=O)[O-])cc1	9	7	-4	-1	0	1	.
COc1ccc(N2C(=O)/C(=C/N(C)C)NC2=S)cc1	-6	23*	-4	7.3*	0	-1	5.8*
COCCNC(=S)N(CCO)Cc1cc2cc3c(cc2[nH]c1=O)OCO3	4	-139	-7	5.1*	0	2	5.1*
Cc1ccc(S(=O)(=O)N2CCN(S(=O)(=O)c3ccc(C)cc3)C2)cc1	-9	3	-5	5.5*	0	-2	2
COc1ccc(C2/C(=C(/O)c3ccc(F)cc3)C(=O)C(=O)N2CCCN2CCOCC2)cc1OC (configuration not stated)	-8	8	-3	.	0	1	.
C=CCc1c(C)nc(C)nc1N/N=C/c1ccccc1	-1	.	-3	4.7*	0	2	4.8*
ON=C1CCC(=NO)c2nn(-c3ccc(Cl)cc3Cl)nc21	.	0	.	.	.	.	.
CC1CCN(N=Nc2nc3c([nH]2)c(=O)n(C)c(=O)n3C)CC1	-2	17	1	7.8*	0	5	5.5*
Cc1cc(C)n2nc(C(=O)NN=Cc3ccc(Cl)cc3)nc2n1	.	2	.	.	.	.	.
S=c1[nH]nc(-c2cccnc2)n1N=Cc1ccc(Br)s1	.	0	.	.	.	.	.
O=C(NCc1cccnc1)c1cc(C2CCCN(C(=O)c3ccccn3)C2)on1 (configuration not stated)	-5	.	-5	48*	0	-1	0
COc1ccc(Cl)cc1-c1n[nH]c(=S)n1C1CCCCC1	1	1	-4	1	0	-1	.
COCCn1c(SCC(=O)c2c(N)n(C3CC3)c(=O)[nH]c2=O)nnc1-c1ccc(Cl)cc1	-2	4	-4	6.0*	0	1	0
CCOc1ccc(OCC(=O)Nc2cc3c(cc2C(=O)O)OCCCO3)cc1	14	.	-3	-1	0	1	.
CN(C)c1ccc(C=NNc2cccc(C(=O)O)c2)cc1	.	8	.	.	.	.	.
COc1ccc(/C=C/C(=O)NC(=S)NNC(=O)c2ccco2)cc1	.	-1	1	5.5*	0	10	4.9*
COc1cc(/C=C(/C(=O)c2cccs2)c2nc3ccccc3[nH]2)cc(OC)c1O	26	6	-6	5.5*	0	16	4
O=C(NCc1ccco1)/C(=C/C=C\c1ccccc1)NC(=O)c1ccc(Br)o1	-4	6	-6	5.0*	0	-1	4
O=C(CNC(=O)c1ccccc1Br)NN=Cc1ccccc1O	.	-28	.	.	.	.	.
CCNc1c([N+](=O)[O-])ncn1C	5	7	-4	2	0	0	.
CN(C)c1ccc(C(=O)Nc2ccc(S(=O)(=O)NC3=NCCCCC3)cc2)cc1	-7	-2	-6	5.1*	0	-3	2
